Results taken from PubChem BioAssay AID504677 (The Scripps Research Institute Molecular Screening Center, 2011).
pIC50: −log10 of the molar value. Activity calls are given as the source filed them.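 How the source made its calls: active means compounds with IC50 half-inhibiting concentration of 10 µM or lower; inactive means IC50 above 10 µM.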

System: E. coli V3065 expressing H. pylori AddAB, T4 phage, OD growth
Assay: AddAB helicase-nuclease blockers, potency curves – absorbance, E. coli V3065, T4 phage, powder samples, late-stage follow-up (AID 504677)
In short: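 Assay system: addAB+ E. coli strain V3065; timing: 60 min compound-cell pre-incubation, then 18 h phage exposure at 37 °C; replicates: each concentration tested in triplicate; signal: absorbance at 600 nm as bacterial growth measure; read-out basis: IC50 from sigmoidal fit of percent inhibition versus concentration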

SMILES	IC50	pIC50
O=C(OCC(=O)c1cccs1)c1ccc([N+](=O)[O-])o1	53.3 µM (inactive)	
NC(=O)c1ccsc1NC(=O)COC(=O)c1ccc([N+](=O)[O-])o1		5.23
O=C(Nc1ncccn1)c1ccc([N+](=O)[O-])o1		5.12
Cc1ccc2nc(/C(C#N)=C\c3ccc([N+](=O)[O-])o3)[nH]c2c1		5.03
C=CCn1c(Sc2ncc([N+](=O)[O-])s2)n[nH]c1=O	14.8 µM (inactive)	
O=C(Nc1cccc(NC(=O)c2ccccc2Cl)c1)c1ccc([N+](=O)[O-])o1	> 13.2 µM (inactive)	
N#Cc1c(NC(=O)c2ccc([N+](=O)[O-])o2)sc2c1CCC2	17.8 µM (inactive)	
CC(=O)Nc1ccc2nc(NC(=O)c3ccc([N+](=O)[O-])o3)sc2c1	> 119 µM (inactive)	
CCn1cc(C(=O)O)c(=O)c2cnc(N3CCN(C(=S)Nc4ccccc4C(F)(F)F)CC3)nc21	35.5 µM (inactive)	
O=C(Nc1ccc(N2CCOCC2)cc1)c1ccc([N+](=O)[O-])o1	11.8 µM (inactive)	
O=C(NCc1cccnc1)c1ccc([N+](=O)[O-])o1	18.9 µM (inactive)	
Cc1cccnc1NC(=O)c1ccc([N+](=O)[O-])o1	19.6 µM (inactive)	
